Laboratory results published in article PMC9996623 (ACS Omega, 2023).

Assays:
[1] = biological target: HIV-1 integrase (Human immunodeficiency virus type 1 group M subtype B, UniProt P04585); experiment: HIV-1 integrase strand transfer; format: biochemical; settings: for inhibition at 10 µM: read-out: %ST inhibition (percentage inhibition of strand transfer activity of integrase enzyme), 10 μM dose, WT (wild-type) integrase; for fold increase in %ST inhibition compared to 10a: versus 10a
[2] = system: TZM-bl cells; experiment: MTT cytotoxicity assay on TZM-bl cells; format: cell-based; settings: IC50 values at 48 h, 3.125 to 200 μM
In short: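 Medium with compound removed; MTT reagent (5 mg/mL) added for 4 h; formazan dissolved in DMSO with shaking; absorbance read at 570 nm against a 630 nm reference. Percent viability plotted versus concentration.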

SMILES	inhibition at 10 µM [1] [%]	also measured
Cn1cc(-c2ccc3c(c2)OCO3)c2ccc(Cl)nc21 [10h, 3-(Benzo[d][1,3]dioxol-5-yl)-6-chloro-1-methyl-1H-pyrrolo[2,3-b]pyridine]	54	
Cn1cc(-c2ccc(F)cc2)c2ccc(Cl)nc21 [10e, 6-Chloro-3-(4-fluorophenyl)-1-methyl-1H-pyrrolo[2,3-b]pyridine]	38.3	
Cn1cc(-c2ccccc2)c2ccc(-c3cc(C(F)(F)F)cc(C(F)(F)F)c3)nc21 [11c, 6-(3,5-Bis(trifluoromethyl)phenyl)-1-methyl-3-phenyl-1H-pyrrolo[2,3-b]pyridine]	36.4	
COc1ccc(-c2ccc3c(-c4ccc(F)cc4F)cn(C)c3n2)cc1 [11d, 3-(2,4-Difluorophenyl)-6-(4-methoxyphenyl)-1-methyl-1H-pyrrolo[2,3-b]pyridine]	72	
Cc1cccc(-c2cn(C)c3nc(Cl)ccc23)c1 [10c, 6-Chloro-1-methyl-3-(m-tolyl)-1H-pyrrolo[2,3-b]pyridine]	19.4	
Cc1ccc(-c2cn(C)c3nc(Cl)ccc23)cc1 [10b, 6-Chloro-1-methyl-3-(p-tolyl)-1H-pyrrolo[2,3-b]pyridine]	41	fold increase in %ST inhibition compared to 10a ([1]; 10 μM dose): ~3 fold
COc1ccc(-c2cn(C)c3nc(Cl)ccc23)cc1 [10d, 6-Chloro-3-(4-methoxyphenyl)-1-methyl-1H-pyrrolo[2,3-b]pyridine]	56	
COc1ccc(Cn2cc(-c3ccc4c(c3)OCO4)c3ccc(-c4ccc5ccccc5c4)nc32)cc1 [12b, 3-(Benzo[d][1,3]dioxol-5-yl)-1-(4-methoxybenzyl)-6-(naphthalen-2-yl)-1H-pyrrolo[2,3-b]pyridine]	24.1	
Cn1cc(-c2cc(C(F)(F)F)cc(C(F)(F)F)c2)c2ccc(Cl)nc21 [10f, 3-(3,5-Bis(trifluoromethyl)phenyl)-6-chloro-1-methyl-1H-pyrrolo[2,3-b]pyridine]	48.3	
Cn1cc(-c2ccccc2)c2ccc(-c3ccsc3)nc21 [11e, 1-Methyl-3-phenyl-6-(thiophen-3-yl)-1H-pyrrolo[2,3-b]pyridine]	41.6	
COc1ccc(-c2ccc3c(-c4ccccc4)cn(C)c3n2)cc1 [11a, 6-(4-Methoxyphenyl)-1-methyl-3-phenyl-1H-pyrrolo[2,3-b]pyridine]	39.3	fold increase in %ST inhibition compared to 10a ([1]; 10 μM dose): ~2 fold
Cc1ccc(-c2ccc3c(-c4ccccc4)cn(C)c3n2)cc1 [11b, 1-Methyl-3-phenyl-6-(p-tolyl)-1H-pyrrolo[2,3-b]pyridine]	51.7	
COc1ccc(Cn2cc(-c3ccsc3)c3ccc(-c4ccncc4)nc32)cc1 [12a, 1-(4-Methoxybenzyl)-6-(pyridin-4-yl)-3-(thiophen-3-yl)-1H-pyrrolo[2,3-b]pyridine]	15.9	
Cc1nnc(C(=O)NC(C)(C)c2nc(C(=O)NCc3ccc(F)cc3)c(O)c(=O)n2C)o1 [RAL, Raltegravir, reference compound]	82	
Cn1cc(-c2ccccc2)c2ccc(Cl)nc21 [10a, 6-Chloro-1-methyl-3-phenyl-1H-pyrrolo[2,3-b]pyridine]	14	
Cn1cc(-c2ccc3c(c2)OCO3)c2ccc(-c3ccncc3)nc21 [11f, 3-(Benzo[d][1,3]dioxol-5-yl)-1-methyl-6-(pyridin-4-yl)-1H-pyrrolo[2,3-b]pyridine]	71	fold increase in %ST inhibition comparing 10h and 11f ([1]; 10 μM dose, versus 10h): ~1.3 fold; IC50 in TZM-bl [2]: minimal cytotoxicity
